# From PubChem
# GPR7 antagonist – antagonists of human GPR7 (neuropeptides B/W receptor 1) | P48145 | inhibition, % at 4.4 µM | hit rate 1.1% among 290,000 | GPR7-expressing cells, fluorescence antagonist assay; in the data active means inhibition above about 16%, passing the limit was not always enough;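 further: cells stimulated with the agonist NPW; 0% = agonist with vehicle and 100% = vehicle without agonist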
# CRFBP-R2 agonist – agonists of human CRF-binding protein/CRF-R2 receptor complex; HEK293 CRF-R2/CRF-BP, calcium dye fluorescence (FLIPR); percent of saturating CRF peptide response; activation, % at 13.2 µM; hit rate 0.46% among 350,000; AID 588473;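 active means activation of at least 50%, plus an integration ratio under a set limit after plate pattern correction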;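 further: plate controls were neutral control wells without compound for no effect and CRF at EC100 for full effect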
# CRFBP-R2 block – blocks CRF-induced signaling of the CRF-BP/CRF-R2 complex | inhibition, % at 11.8 µM | hit rate 0.59% among 350,000 | HEK293 CRF-R2/CRF-BP, CRF-induced calcium fluorescence;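 active means inhibition of the ligand-induced calcium signal above about 50% at the single tested concentration, limit read from the data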
# TRPML3 agonist – human mucolipin-3 channel agonism. HEK293 TRPML3-YFP, Fluo-8 calcium fluorescence; 100% = the carbachol control signal. AID 1448. activation, % at 3 µM. hit rate 0.29% among 220,000. Q8TDD5;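 active means activation above its plate's cutoff, the mean activation of the plate's test wells plus 3 SD, cut at about 12% in these data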;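 further: 0% = DMSO only wells and 100% = carbachol wells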
# Target sequence (Q8TDD5 whole entry, looked up): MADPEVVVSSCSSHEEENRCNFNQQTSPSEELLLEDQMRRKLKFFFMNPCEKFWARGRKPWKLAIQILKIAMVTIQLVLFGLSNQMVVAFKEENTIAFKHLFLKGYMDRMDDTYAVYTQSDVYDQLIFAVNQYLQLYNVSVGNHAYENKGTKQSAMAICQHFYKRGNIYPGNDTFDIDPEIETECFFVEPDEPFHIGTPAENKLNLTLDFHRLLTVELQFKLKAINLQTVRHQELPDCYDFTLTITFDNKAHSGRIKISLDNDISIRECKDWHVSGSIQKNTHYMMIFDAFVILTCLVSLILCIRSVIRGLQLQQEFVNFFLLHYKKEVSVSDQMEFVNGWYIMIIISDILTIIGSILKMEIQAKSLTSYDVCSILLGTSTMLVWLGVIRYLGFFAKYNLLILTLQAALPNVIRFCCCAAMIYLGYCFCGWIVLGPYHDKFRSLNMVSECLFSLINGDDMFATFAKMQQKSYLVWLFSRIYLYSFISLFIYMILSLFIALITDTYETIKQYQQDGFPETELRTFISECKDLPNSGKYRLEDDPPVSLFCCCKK
#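 Test system – HEK293 line with stable expression of human TRPML3-YFP channel · Control set – carbachol 87 µM final as high control (100%), DMSO as low control (0%) · Signal – Fluo-8 calcium dye fluorescence, ex 470-495, em 515-575 nm · Incubation – 1-h 37 °C dye load, 5-s basal, 120-s post-compound reads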
# TRPN1 ag – activates the zebrafish TRPN1 channel; activation, % at 3 µM; HEK293 zebrafish TRPN1-YFP, Fluo-8 calcium fluorescence; 100% = response to 87 µM carbachol; AID 1424; hit rate 0.18% among 220,000;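 active means activation above its plate's cutoff, the mean activation of test wells on that plate plus 3 SD, cut at about 19% in these data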;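 further: 0% = DMSO alone and 100% = 87 µM carbachol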
#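 Assay system: Zebrafish TRPN1-YFP in HEK293 cells | Incubation: Dye loading 1 h at 37 °C, then 30 min room temperature | Measured by: Kinetic Fluo-8 fluorescence, ex 470-495, em 515-575 nm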
# GPR7 antag conf – confirmation of human GPR7 antagonists. shares compounds with GPR7 antagonist. inhibition, % at 4.4 µM. GPR7-expressing cells, calcium fluorescence antagonist mode. hit rate 52% among 2,400; in the data active means inhibition above about 24%;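 further: stimulated with the GPR7 agonist NPW; 0% = agonist plus vehicle and 100% = vehicle alone without agonist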
# MCHR1 antag – antagonizes human MCHR1, a GPR7 antagonist counter-screen; shares compounds with GPR7 antagonist; MCHR1-expressing cells, fluorescence antagonist assay; inhibition, % at 4.4 µM; hit rate 62% among 2,400; AID 2148; in the data active means inhibition above about 22%;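 further: 0% = vehicle with agonist and 100% = vehicle without agonist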
# * = called active by the depositor; . = no result shown. This is a sample that favours compounds with a hit; in the whole collection about 2% have one here.
SMILES,GPR7 antagonist,CRFBP-R2 agonist,CRFBP-R2 block,TRPML3 agonist,TRPN1 ag,GPR7 antag conf,MCHR1 antag
Clc1cccc(CN2CCc3c([nH]c4ccccc34)C2)c1Cl,50*,18,-47,.,.,47*,29*
COc1ccc(CCC(=O)OCC(=O)c2c(N)n(CC(C)C)c(=O)n(C)c2=O)cc1,28*,-2,11,.,.,44*,60*
Cc1cccc(C)c1OCC(=O)Nc1ccc2c(c1)C(=O)NC2=O,32*,0,-6,.,.,27*,29*
Oc1ccc(-c2csc(-c3ccccc3)n2)cc1O,27*,-2,-19,0,-2,17,7
CCOc1ccccc1N1CCN(C(=O)c2cccc(S(=O)(=O)N3CCOCC3)c2)CC1,.,-4,7,.,.,.,.
N#Cc1nc(COc2ccc(F)cc2)oc1N1CCN(Cc2ccccc2)CC1,35*,1,-6,1,2,33*,52*
CCc1nn(CC(=O)N2CCN(CC)CC2)c(=O)c2cc3sccc3n12,21*,-1,-16,.,.,-9,-3
CSc1ccccc1NC(=O)c1ccc(N2CCCC2=O)cc1,.,-2,15,.,.,.,.
CCC(C)(C)n1nnnc1C(c1cc(OC)ccc1OC)N1CCN(Cc2ccccc2)CC1 (configuration not stated),27*,3,4,0,-2,31*,43*
COc1ccc(-n2ccn3c(CCC(=O)N4CCN(c5cccc(C)c5C)CC4)nnc3c2=O)cc1,9,-2,-9,.,.,.,.
S=C(NCCN(C1CCCCC1)C1CCCC1)Nc1cccc(Cl)c1,55*,5,-39,.,.,60*,69*
COc1ccccc1C(=O)NCCC(=O)N(C)Cc1ccc(C)o1,1,1,1,.,.,.,.
CCCCOc1ccc(C(=O)NCC(=O)NCC(c2ccco2)N2CCCCC2)cc1 (configuration not stated),.,1,-14,.,.,.,.
CSc1nnc(N2C(=O)C(O)=C(C(=O)c3ccco3)C2c2ccccc2F)s1 (configuration not stated),23*,23,-13,.,.,3,10
O=C(NCCC(=O)N1CCOCCOCCOCCOCC1)OCc1ccccc1,-4,0,7,1,1,.,.
CS/C(=C\[N+](=O)[O-])Nc1ccc(F)cc1,23*,4,1,0,0,-12,5
O=S(=O)(NC1CCCC1)c1ccc(S(=O)(=O)N2CCc3ccccc32)cc1,47*,2,-25,4,8,62*,61*
CCc1ccc(OCC2c3cc(OC)c(OC)cc3CCN2C(=S)NC)cc1 (configuration not stated),36*,1,5,0,4,25*,37*
CCOC(=O)Cn1nc(C)c([N+](=O)[O-])c1C,-6,1,6,1,1,.,.
Cc1cc(C)c(S(=O)(=O)c2ccccc2F)c(=O)[nH]1,-18,-1,8,.,.,.,.
CN(c1ccc(OCC(=O)OCC(=O)Nc2ccccc2)cc1)S(=O)(=O)c1cccs1,3,1,-1,4,5,.,.
C[C@@H]1CC[C@]2(C(=O)O[C@@H]3O[C@H](CO)[C@@H](O)[C@H](O)[C@H]3O)CC[C@]3(C)C(=CCC4[C@@]5(C)CC[C@H](O[C@@H]6OC[C@H](O)[C@H](O[C@@H]7O[C@H](CO)[C@@H](O)[C@H](O)[C@H]7O)[C@H]6O)C(C)(C)C5CC[C@]43C)C2[C@]1(C)O (some centres not stated),.,-1,26,.,.,.,.
CCC(CC)c1nc(C#N)c(NCc2ccccc2)o1,31*,-2,-49,0,-1,11,28*
CCn1c(SCC(=O)Nc2ccc(C(C)=O)cc2)nc2ccccc21,30*,0,18,-1,-1,4,20
COc1cccc(CN(C)C(=O)c2ccc(S(=O)(=O)Nc3ccccc3C)cc2)c1OC,.,-1,-5,.,.,.,.
NC(=S)N/N=C/c1cccc(O)c1O,-5,2,-50,-1,0,.,.
O=C(COC(=O)c1ccccc1Cl)NC1CCCCCC1,.,-1,2,.,.,.,.
